Paper PMC10870114 (Clinical Cancer Research, 2023)

Experiments:
[1] = test system: patients with locally advanced rectal cancer; assay: Dose-limiting toxicities; format: in vivo, human
[2] = test system: patients with locally advanced rectal cancer; assay: Treatment-emergent adverse events; format: in vivo, human
[3] = test system: locally advanced rectal cancer; assay: Disease-free survival, recurrence and progression events; format: in vivo, human
How it was run: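 They also received capecitabine 825 mg/m2 twice daily and RT 50–50.4 Gy in 25 or 28 fractions, 5 days/week, for 5–5.5 weeks. DFS was estimated by Kaplan–Meier with two-sided 95% CI.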

[4] = Plasma pharmacokinetics on fraction day; format: in vivo, human
DNA-PK = DNA-PK (Homo sapiens, UniProt P78527); assay: pDNA-PK/tDNA-PK ratio in bleomycin-stimulated PBMCs, pre- and post-dosing; settings: PBMCs stimulated with bleomycin ex vivo; evidence of target engagement
[5] = Overall, peposertib 50-250 mg + RT + capecitabine, n = 19
[6] = peposertib 50 mg + RT + capecitabine, n = 1
[7] = peposertib 100 mg + RT + capecitabine, n = 6
[8] = peposertib 150 mg + RT + capecitabine, n = 6
[9] = peposertib 250 mg + RT + capecitabine, n = 6

COc1ccc([C@@H](O)c2cc(-c3ncnc4cc(N5CCOCC5)ccc34)c(F)cc2Cl)nn1 [Peposertib]
DLT reported overall ([1]; all dose cohorts): five | Peposertib dose considered tolerable in combination with RT and capecitabine ([1]; based on the totality of safety data): ≤ 150 mg once daily | Dose-limiting toxicities, patients with DLT of evaluable patients ([1]; peposertib 100 mg once daily + CRT, radiation skin injury and enterocolitis): one out of five | Dose-limiting toxicities, patients with DLT of evaluable patients ([1]; peposertib 250 mg once daily + CRT, two enterocolitis and one proctitis): three out of six | MTD and RP2D ([1]; peposertib + capecitabine-based CRT, study enrollment prematurely discontinued): not declared | Grade 4 TEAE: lymphocyte count decrease ([2]; 100-mg cohort): 1 n | Grade 4 TEAE: lymphopenia ([2]; 100-mg cohort): 1 n | Grade 4 TEAE: lymphopenia ([2]; 150-mg cohort): 1 n | Grade 4 TEAE: enterocolitis ([2]; 250-mg cohort): 1 n | Grade 4 TEAE: leukopenia and lymphocyte count decrease ([2]; 250-mg cohort): 1 n | Patients with any Capecitabine-related TEAE [2, 5]: 19 (100) n (%) | Patients with any Capecitabine-related grade ≥3 TEAE [2, 5]: 10 (53) n (%) | Patients with any Capecitabine-related grade ≥4 TEAE [2, 5]: 5 (26) n (%) | Patients with any Capecitabine-related serious TEAE [2, 5]: 5 (26) n (%) | Patients with any Grade ≥3 TEAE [2, 5]: 14 (74) n (%) | Patients with any Grade ≥4 TEAE [2, 5]: 5 (26) n (%) | Patients with any Peposertib-related TEAE [2, 5]: 17 (90) n (%) | Patients with any Peposertib-related grade ≥ 3TEAE [2, 5]: 13 (68) n (%) | Patients with any Peposertib-related grade ≥4 TEAE [2, 5]: 5 (26) n (%) | Patients with any Peposertib-related serious TEAE [2, 5]: 6 (32) n (%) | Patients with any RT-related TEAE [2, 5]: 19 (100) n (%) | Patients with any RT-related grade ≥3 TEAE [2, 5]: 9 (47) n (%) | Patients with any RT-related grade ≥4 TEAE [2, 5]: 4 (21) n (%) | Patients with any RT-related serious TEAE [2, 5]: 5 (26) n (%) | Patients with any Serious TEAE [2, 5]: 7 (37) n (%) | Patients with any TEAE [2, 5]: 19 (100) n (%) | Patients with any TEAE leading to death [2, 5]: 0 n (%) | Patients with any TEAE leading to permanent discontinuation of RT [2, 5]: 2 (11) n (%) | Patients with any TEAE leading to permanent discontinuation of capecitabine [2, 5]: 3 (15.8) n (%) | Patients with any TEAE leading to permanent discontinuation of peposertib [2, 5]: 4 (21) n (%) | Patients with any TEAE leading to study discontinuation [2, 5]: 0 n (%) | Most frequently reported TEAE: fatigue ([2]; across all cohorts, n = 9): 47.4% | Most frequently reported TEAE: nausea ([2]; across all cohorts, n = 9): 47.4% | Most frequently reported TEAE: proctitis ([2]; across all cohorts, n = 9): 47.4% | Most frequently reported TEAE: diarrhea ([2]; across all cohorts, n = 15): 78.9% | Patients with grade ≥3 TEAE ([2]; all cohorts, 14 of 19 patients): 73.7% | Grade ≥3 TEAE: diarrhea ([2]; all cohorts, n = 19): 15.8% | Grade ≥3 TEAE: enterocolitis ([2]; all cohorts, n = 19): 15.8% | Grade ≥3 TEAE: lymphocyte count decreased ([2]; all cohorts, n = 19): 36.8% | Grade ≥3 TEAE: lymphopenia ([2]; all cohorts, n = 19): 21.1% | Patients with any Capecitabine-related TEAE [2, 6]: 1 (100) n (%) | Patients with any Capecitabine-related grade ≥3 TEAE [2, 6]: 0 (0) n (%) | Patients with any Capecitabine-related grade ≥4 TEAE [2, 6]: 0 (0) n (%) | Patients with any Capecitabine-related serious TEAE [2, 6]: 0 n (%) | Patients with any Grade ≥3 TEAE [2, 6]: 0 (0) n (%) | Patients with any Grade ≥4 TEAE [2, 6]: 0 (0) n (%) | Patients with any Peposertib-related TEAE [2, 6]: 1 (100) n (%) | Patients with any Peposertib-related grade ≥ 3TEAE [2, 6]: 0 (0) n (%) | Patients with any Peposertib-related grade ≥4 TEAE [2, 6]: 0 (0) n (%) | Patients with any Peposertib-related serious TEAE [2, 6]: 0 n (%) | Patients with any RT-related TEAE [2, 6]: 1 (100) n (%) | Patients with any RT-related grade ≥3 TEAE [2, 6]: 0 (0) n (%) | Patients with any RT-related grade ≥4 TEAE [2, 6]: 0 (0) n (%) | Patients with any RT-related serious TEAE [2, 6]: 0 n (%) | Patients with any Serious TEAE [2, 6]: 0 n (%) | Patients with any TEAE [2, 6]: 1 (100) n (%) | Patients with any TEAE leading to death [2, 6]: 0 n (%) | Patients with any TEAE leading to permanent discontinuation of RT [2, 6]: 0 (0) n (%) | Patients with any TEAE leading to permanent discontinuation of capecitabine [2, 6]: 0 (0) n (%) | Patients with any TEAE leading to permanent discontinuation of peposertib [2, 6]: 0 (0) n (%) | Patients with any TEAE leading to study discontinuation [2, 6]: 0 n (%) | Patients with any Capecitabine-related TEAE [2, 7]: 6 (100) n (%) | Patients with any Capecitabine-related grade ≥3 TEAE [2, 7]: 2 (33) n (%) | Patients with any Capecitabine-related grade ≥4 TEAE [2, 7]: 2 (33) n (%) | Patients with any Capecitabine-related serious TEAE [2, 7]: 2 (33) n (%) | Patients with any Grade ≥3 TEAE [2, 7]: 4 (67) n (%) | Patients with any Grade ≥4 TEAE [2, 7]: 2 (33) n (%) | Patients with any Peposertib-related TEAE [2, 7]: 5 (83) n (%) | Patients with any Peposertib-related grade ≥ 3TEAE [2, 7]: 3 (50) n (%) | Patients with any Peposertib-related grade ≥4 TEAE [2, 7]: 2 (33) n (%) | Patients with any Peposertib-related serious TEAE [2, 7]: 2 (33) n (%) | Patients with any RT-related TEAE [2, 7]: 6 (100) n (%) | Patients with any RT-related grade ≥3 TEAE [2, 7]: 2 (33) n (%) | Patients with any RT-related grade ≥4 TEAE [2, 7]: 1 (17) n (%) | Patients with any RT-related serious TEAE [2, 7]: 2 (33) n (%) | Patients with any Serious TEAE [2, 7]: 3 (50) n (%) | Patients with any TEAE [2, 7]: 6 (100) n (%) | Patients with any TEAE leading to death [2, 7]: 0 n (%) | Patients with any TEAE leading to permanent discontinuation of RT [2, 7]: 0 (0) n (%) | Patients with any TEAE leading to permanent discontinuation of capecitabine [2, 7]: 0 (0) n (%) | Patients with any TEAE leading to permanent discontinuation of peposertib [2, 7]: 0 (0) n (%) | Patients with any TEAE leading to study discontinuation [2, 7]: 0 n (%) | Patients with any Capecitabine-related TEAE [2, 8]: 6 (100) n (%) | Patients with any Capecitabine-related grade ≥3 TEAE [2, 8]: 2 (33) n (%) | Patients with any Capecitabine-related grade ≥4 TEAE [2, 8]: 1 (17) n (%) | Patients with any Capecitabine-related serious TEAE [2, 8]: 0 n (%) | Patients with any Grade ≥3 TEAE [2, 8]: 4 (67) n (%) | Patients with any Grade ≥4 TEAE [2, 8]: 1 (17) n (%) | Patients with any Peposertib-related TEAE [2, 8]: 5 (83.3) n (%) | Patients with any Peposertib-related grade ≥ 3TEAE [2, 8]: 4 (67) n (%) | Patients with any Peposertib-related grade ≥4 TEAE [2, 8]: 1 (17) n (%) | Patients with any Peposertib-related serious TEAE [2, 8]: 0 n (%) | Patients with any RT-related TEAE [2, 8]: 6 (100) n (%) | Patients with any RT-related grade ≥3 TEAE [2, 8]: 2 (33) n (%) | Patients with any RT-related grade ≥4 TEAE [2, 8]: 1 (17) n (%) | Patients with any RT-related serious TEAE [2, 8]: 0 n (%) | Patients with any Serious TEAE [2, 8]: 0 n (%) | Patients with any TEAE [2, 8]: 6 (100) n (%) | Patients with any TEAE leading to death [2, 8]: 0 n (%) | Patients with any TEAE leading to permanent discontinuation of RT [2, 8]: 1 (17) n (%) | Patients with any TEAE leading to permanent discontinuation of capecitabine [2, 8]: 1 (17) n (%) | Patients with any TEAE leading to permanent discontinuation of peposertib [2, 8]: 1 (17) n (%) | Patients with any TEAE leading to study discontinuation [2, 8]: 0 n (%) | Patients with any Capecitabine-related TEAE [2, 9]: 6 (100) n (%) | Patients with any Capecitabine-related grade ≥3 TEAE [2, 9]: 6 (100) n (%) | Patients with any Capecitabine-related grade ≥4 TEAE [2, 9]: 2 (33) n (%) | Patients with any Capecitabine-related serious TEAE [2, 9]: 3 (50) n (%) | Patients with any Grade ≥3 TEAE [2, 9]: 6 (100) n (%) | Patients with any Grade ≥4 TEAE [2, 9]: 2 (33) n (%) | Patients with any Peposertib-related TEAE [2, 9]: 6 (100) n (%) | Patients with any Peposertib-related grade ≥ 3TEAE [2, 9]: 6 (100) n (%) | Patients with any Peposertib-related grade ≥4 TEAE [2, 9]: 2 (33) n (%) | Patients with any Peposertib-related serious TEAE [2, 9]: 4 (67) n (%) | Patients with any RT-related TEAE [2, 9]: 6 (100) n (%) | Patients with any RT-related grade ≥3 TEAE [2, 9]: 5 (83.3) n (%) | Patients with any RT-related grade ≥4 TEAE [2, 9]: 2 (33) n (%) | Patients with any RT-related serious TEAE [2, 9]: 3 (50) n (%) | Patients with any Serious TEAE [2, 9]: 4 (67) n (%) | Patients with any TEAE [2, 9]: 6 (100) n (%) | Patients with any TEAE leading to death [2, 9]: 0 n (%) | Patients with any TEAE leading to permanent discontinuation of RT [2, 9]: 1 (17) n (%) | Patients with any TEAE leading to permanent discontinuation of capecitabine [2, 9]: 2 (33) n (%) | Patients with any TEAE leading to permanent discontinuation of peposertib [2, 9]: 3 (50) n (%) | Patients with any TEAE leading to study discontinuation [2, 9]: 0 n (%) | Disease-free survival time: Median [3, 5]: 21.2 mo | Disease-free survival time: Minimum [3, 5]: 0 mo | Disease-free survival time: Number of events (PD, deaths) [3, 5]: 5 (26.3) n (%) | Disease-free survival time: maximum [3, 5]: 23.5 mo | Disease-free survival rate at 18 months ([3]; all cohorts, Kaplan-Meier estimate, 95% CI, 25.9–87.9): 65.9% | Median DFS ([3]; all cohorts, 95% CI, 18.0–not done): 21.2 months | Locoregional recurrence within the study period ([3]; nine patients who underwent surgery, follow-up of up to 2 years): none | Progression events at data cutoff ([3]; three deaths, two progressive disease events): five | Dose proportionality of exposure ([4]; across all dose levels after single and multiple dosing): dose proportional | half-life ([4]; human, plasma, oral, Mean terminal half-life, all dosing groups, independent of the dose level): 5 to 6 h | Accumulation after multiple once-daily dosing ([4]; in vivo): No relevant peposertib accumulation | Peposertib dose at which inhibition of DNA-PK autophosphorylation was observed (DNA-PK): ≥ 150 mg
